Results on 2 molecules are retold here after article PMC2606940 (The Journal of General Physiology, 2009).

One test has as its target T1, CLC-0 E166I mutant (Torpedo marmorata, UniProt P21564, C212S/E166I).
T1 sequence (P21564 1-805 E166I/C212S): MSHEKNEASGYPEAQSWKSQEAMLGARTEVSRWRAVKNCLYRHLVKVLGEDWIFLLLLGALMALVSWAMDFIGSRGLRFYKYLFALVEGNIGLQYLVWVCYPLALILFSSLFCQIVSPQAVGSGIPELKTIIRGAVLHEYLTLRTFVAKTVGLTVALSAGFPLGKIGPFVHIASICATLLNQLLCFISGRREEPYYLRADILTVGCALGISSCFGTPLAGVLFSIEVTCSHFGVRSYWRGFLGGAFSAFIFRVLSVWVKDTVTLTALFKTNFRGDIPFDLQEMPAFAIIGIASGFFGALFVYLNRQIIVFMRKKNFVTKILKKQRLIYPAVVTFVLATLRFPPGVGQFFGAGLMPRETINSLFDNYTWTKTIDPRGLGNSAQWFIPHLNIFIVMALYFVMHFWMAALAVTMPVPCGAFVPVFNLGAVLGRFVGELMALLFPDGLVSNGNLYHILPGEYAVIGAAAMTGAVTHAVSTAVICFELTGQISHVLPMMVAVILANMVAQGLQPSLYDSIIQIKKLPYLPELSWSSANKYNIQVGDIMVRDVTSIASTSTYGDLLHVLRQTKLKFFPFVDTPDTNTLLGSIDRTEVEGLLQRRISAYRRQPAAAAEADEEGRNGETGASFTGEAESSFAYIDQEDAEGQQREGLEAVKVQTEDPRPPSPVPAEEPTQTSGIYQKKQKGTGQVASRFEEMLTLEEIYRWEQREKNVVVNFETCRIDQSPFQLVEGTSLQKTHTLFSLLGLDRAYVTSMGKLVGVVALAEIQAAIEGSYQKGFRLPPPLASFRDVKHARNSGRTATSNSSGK
Format: cell-based. The note with it: read-out: Apparent affinity (K1/2). A digest of the protocol: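 CLC-0 mutants in the C212S background were transfected into HEK293 cells with lipofectamine and recorded 1–3 d later as excised inside-out patches. Both sides held 130 mM NaCl, 5 mM MgCl2, 10 mM HEPES and 1 mM EGTA, pH 7.4. CPA was perfused continuously onto the cytoplasmic face. Steady-state current over the last 10 ms was normalized to bracketing blocker-free controls and fitted to a Langmuir function for K1/2. Values are mean ± SEM of ~4–6 patches.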

The target in another test is T2, CLC-0 E166S mutant (Torpedo marmorata, UniProt P21564, C212S/E166S).
T2 sequence (P21564 1-805 E166S/C212S): T1 sequence (P21564 1-805 E166I/C212S) with I166S
Format: cell-based. Conditions: read-out: Apparent affinity (K1/2). The method, boiled down: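 CLC-0 mutants (C212S background) were lipofectamine-transfected into HEK293 cells and recorded 1–3 d later from inside-out patches. Pipette and bath contained 130 mM NaCl, 5 MgCl2, 10 HEPES and 1 EGTA (pH 7.4). Test compound was perfused onto the cytoplasmic side. A +80 mV prepulse preceded steps to steady state. The last-10-ms current was normalized to bracketing blocker-free controls and fitted to a Langmuir function for K1/2.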

Changes are numbered by the printed parent chain. Read-outs that look alike come from different tables or passages of the source.

Take `O=C(O)COc1ccc(Cl)cc1` [CPA, p-chlorophenoxy acetate]: the IC50 on CLC-0 E166I mutant (−40 mV) amounted to 1250 ± 230 µM; at CLC-0 E166I mutant (−60 mV) it was 683 ± 85 µM; on CLC-0 E166I mutant (−80 mV) it was 384 ± 41 µM; at CLC-0 E166I mutant (−100 mV), 220 ± 24 µM; on CLC-0 E166I mutant (−120 mV) it was 117 ± 11 µM; at CLC-0 E166I mutant (−140 mV) it was 68 ± 8 µM. The IC50 at CLC-0 E166I mutant (−160 mV) was found to be 39 ± 4 µM; at CLC-0 E166S mutant (−40 mV) it was 641 ± 36 µM; on CLC-0 E166S mutant (−60 mV) it was 342 ± 15 µM; on CLC-0 E166S mutant (−80 mV), 179 ± 7 µM; on CLC-0 E166S mutant (−100 mV), 104 ± 4 µM; on CLC-0 E166S mutant (−120 mV), 58 ± 3 µM. The IC50 at CLC-0 E166S mutant (−140 mV) was determined as 35 ± 2 µM; at CLC-0 E166S mutant (−160 mV), 21 ± 1 µM.
For `CCCCCCCC(=O)O` [octanoate], the IC50 at CLC-0 E166I mutant (−40 mV) worked out at 218 ± 49 µM; on CLC-0 E166I mutant (−60 mV), 136 ± 26 µM; on CLC-0 E166I mutant (−80 mV) it was 79 ± 13 µM; on CLC-0 E166I mutant (−100 mV), 45 ± 7 µM; at CLC-0 E166I mutant (−120 mV), 26 ± 3 µM; at CLC-0 E166I mutant (−140 mV), 15 ± 2 µM. For the same molecule, the IC50 on CLC-0 E166I mutant (−160 mV) is 9 ± 1 µM; on CLC-0 E166S mutant (−40 mV) it was 855 ± 37 µM; at CLC-0 E166S mutant (−60 mV) it was 403 ± 22 µM; on CLC-0 E166S mutant (−80 mV), 198 ± 11 µM; at CLC-0 E166S mutant (−100 mV) it was 100 ± 9 µM; at CLC-0 E166S mutant (−120 mV), 50 ± 3 µM. The figures for the IC50 on CLC-0 E166S mutant (−140 mV) and on CLC-0 E166S mutant (−160 mV) were 26 ± 3 µM and 16 ± 2 µM, respectively.
